Source: PubChem BioAssay (Johns Hopkins Ion Channel Center)
MrgX1 antagonist: antagonists of human MrgX1 receptor, primary screen, HEK293 cells, Fluo-4 calcium flux; B-score at 10 µM; AID 588676, 2011; Mas-related G-protein coupled receptor member X1 (Homo sapiens), Q96LB2; actives 1.3% (n = 310,000); BAM8-22 antagonism; hits give low values;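 active = calcium-response B-score plate-corrected more than 3 library SD below zero, starting fluorescence within 5 deviations, no agonist response on first addition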;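 note: peak minus trough fluorescence over baseline after final BAM8-22 challenge near maximal dose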
Target sequence (Q96LB2 whole entry, looked up): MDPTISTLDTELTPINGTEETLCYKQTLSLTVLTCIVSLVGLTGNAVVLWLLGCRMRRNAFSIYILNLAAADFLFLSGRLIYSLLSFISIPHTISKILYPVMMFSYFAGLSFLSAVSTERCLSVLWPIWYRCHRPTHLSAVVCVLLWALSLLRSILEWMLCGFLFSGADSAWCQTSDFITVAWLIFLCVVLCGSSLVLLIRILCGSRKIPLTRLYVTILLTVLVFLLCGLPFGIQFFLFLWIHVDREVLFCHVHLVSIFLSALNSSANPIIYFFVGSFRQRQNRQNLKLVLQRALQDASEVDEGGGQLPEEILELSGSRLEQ
RGS4 pot: RGS4 potentiators or activators, primary screen, cell-based, HEK293 M3R inducible RGS4, calcium flux | actives 0.92% (n = 310,000) | carbachol calcium flux Fluo4; hits give low values | B-score at 10 µM;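 active = B-score of the integrated calcium signal more than 4 SD below the library mean, with starting fluorescence not abnormally high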;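 note: negative B-score means reduced calcium response which marks RGS4 activation or potentiation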
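Also added: carbachol at ECmax as muscarinic agonist stimulus; Assay system: HEK293 cells with stable M3R and inducible RGS4; Timing: overnight RGS4 induction, 30 min dye load 37 °C, 20 min compound RT; Measured by: Fluo4-AM (2 µM) calcium-flux fluorescence, kinetic read.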
RGS4 inh: RGS4 inhibitors, primary screen, cell-based, HEK293 M3R inducible RGS4, calcium flux | B-score at 10 µM | Fluo-4 calcium flux; hits give high values; triggered by carbachol at its EC20 | AID 463165, 2010 | Regulator of G-protein signaling 4 (Homo sapiens), P49798 | actives 0.45% (n = 310,000);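 active = B-score, a plate-corrected calcium signal, over three deviations above library mean, with baseline fluorescence within five deviations of library mean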;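 note: RGS4 expression induced by doxycycline in cells with stable M3 receptor; B-score is computed from the integrated fluorescence ratio over baseline after carbachol; higher B-score means a larger calcium signal and so more RGS4 inhibition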
Target sequence (P49798 whole entry, looked up): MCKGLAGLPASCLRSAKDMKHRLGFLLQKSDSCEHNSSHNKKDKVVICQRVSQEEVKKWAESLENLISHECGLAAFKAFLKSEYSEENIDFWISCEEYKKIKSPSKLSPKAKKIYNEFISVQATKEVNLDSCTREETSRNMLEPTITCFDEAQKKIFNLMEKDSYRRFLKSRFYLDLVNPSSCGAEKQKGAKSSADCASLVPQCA
MrgX1 PAM: positive allosteric modulators of MrgX1, primary screen, HEK293 cells, Fluo-4 calcium flux; Mas-related G-protein coupled receptor member X1 (Homo sapiens), Q96LB2; B-score at 10 µM; AID 588675, 2011; actives 0.63% (n = 310,000); FDSS; hits give high values;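 active = plate-corrected calcium response at least 3 library SD above typical, normal starting fluorescence, not activating the receptor alone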;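 note: compound read alongside a low EC10 to EC30 dose of BAM8-22 agonist; peak minus trough fluorescence over baseline measured at the second addition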
MrgX1 ag: agonists of human MrgX1 receptor, primary screen, HEK293 cells, Fluo-4 calcium flux; actives 0.44% (n = 310,000); B-score at 10 µM; Fluo-4 calcium fluorescence, agonist mode; hits give high values;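 active = calcium response B-score plate-corrected fluorescence ratio at least 3 library SD, with starting fluorescence B-score inside 5 SD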
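Test system: HEK293 cells stably expressing human MrgX1 receptor; Input: fifteen thousand cells per well; Dosing: compound delivered in addition one of three; Schedule: overnight seeding, then 1 h dark dye loading; Technique: Fluo-4 NW calcium fluorescence; Measure: B-scored fluorescence response ratio; Controls: positive and negative controls per plate.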
An asterisk follows results filed as active; i = inactive; . = not tested or not shown. Shown are actives, neighbours in structure and some others; about 3.5% of the full set was active somewhere.

SMILES	MrgX1 antagonist	RGS4 pot	RGS4 inh	MrgX1 PAM	MrgX1 ag
CC1CCCC(C)N1S(=O)(=O)c1ccc(Cl)cc1 (stereo unspecified)	i	i	i	i	i
O=[n+]1cc(-c2ccc(Cl)cc2)n([O-])c2c1CCC2	i	i	i	i	i
COc1ccc(C(=O)N/C(=C\c2cccc([N+](=O)[O-])c2)C(=O)Nc2cccc(C(=O)O)c2)cc1	-6.9*	i	i	i	i
COc1ccc(NS(=O)(=O)c2ccc(O)c(NC(=O)c3ccc(S(=O)(=O)N4CCCCCC4)cc3)c2)cc1	i	-7.8*	i	i	i
CC(C)CS(=O)(=O)C1=NN2C(=N)/C(=C\c3ccc(OC(=O)c4ccco4)cc3)C(=O)N=C2S1	i	i	i	i	29*
CN(C)CCCNc1ncnc2scc(-c3ccccc3)c12	i	i	i	i	i
CCCn1c(C(C)Nc2nc(-c3ccc(C)cc3)cs2)nc2ccccc21 (stereo unspecified)	i	i	i	i	i
Cc1nc2sc(C(c3ccco3)N3CCN(C(c4ccccc4)c4ccccc4)CC3)c(O)n2n1 (stereo unspecified)	i	i	i	i	i
c1ccc(-c2nc(-n3nc4ccccc4n3)nc3ccccc23)cc1	i	-7.2*	i	i	i
Cc1ccc(NC(=O)c2ccccc2Br)cc1S(=O)(=O)N(C)C	i	i	i	i	i
Nc1ncnc2c1ncn2[C@@H]1O[C@H](CO)[C@@H](O)[C@@H]1O	i	i	i	i	i
CC(C)c1ccc(NC(=O)CSc2nc(=O)n(CCCN3CCOCC3)c3c2CCCC3)cc1	i	i	i	i	i
COc1ccccc1N1C(=N)S/C(=C\c2ccc(-c3ccccc3C(=O)O)o2)C1=O	i	i	i	11*	i
Cc1ccc(/C=N/NC(=O)c2nc3nc(C)cc(C)n3n2)cc1	-4.7*	i	i	i	i
O=S(=O)(Nc1nc2ccccc2s1)c1cnc(Cl)c(Br)c1	i	i	i	i	i
COc1ccc([N+](=O)[O-])cc1NC(=O)CSc1nccc(C)n1	i	i	i	i	i
Cc1cc(C)cc(C(=O)Nc2ccncc2)c1	i	i	i	i	i
O=C(Nc1cccnc1)c1cc(-c2cccc(Br)c2)nc2ccccc12	i	-7.1*	i	i	i
CCOC(=O)CSCc1csc(CC(=O)Nc2ccccc2C)n1	i	i	i	i	i
N#C/C(=C\c1ccc(-c2ccccc2C(=O)O)o1)c1nc2ccccc2[nH]1	i	i	i	i	27*
CN1CCN(CC#CC(C)(O)C2CC3C=CC2C3)CC1 (stereo unspecified)	i	i	i	i	i
CCCCCC(O)(CCN1CCCCC1)c1ccc(OCC)cc1 (stereo unspecified)	i	-8.8*	i	i	i
COc1ccc(CN(C(=O)c2cc3ccccc3oc2=O)C2CCCC2)cc1	-5*	i	i	i	i
CCc1ccc(/C=C2\SC(=S)N(CCCC(=O)Nc3ccccc3C(=O)O)C2=O)cc1	i	i	i	i	i
CCOC(=O)c1[nH]c2cc(OC)c(OC)cc2c1NC(=O)C(C)N1CCN(Cc2ccccc2)CC1 (stereo unspecified)	i	-8.7*	i	i	i
SMILES	MrgX1 antagonist	RGS4 pot	RGS4 inh	MrgX1 PAM	MrgX1 ag
O=C(CCS(=O)(=O)Cc1ccc(Cl)cc1)NCCCN1CCN(c2ccccc2F)CC1	i	-10*	i	i	i
Cc1ccc(NC(=O)C(=O)c2ccc(C)cc2)cc1	i	i	i	i	i
NC(=NCCCCCCN=C(N)/N=C(\N)Nc1ccc(Cl)cc1)/N=C(\N)Nc1ccc(Cl)cc1	-5.7*	i	i	i	i
CN1CCN(C(c2cccc(Cl)c2)c2ccccc2Cl)CC1 (stereo unspecified)	i	-8*	i	i	i
COc1cc(N2CCCC2)c(OC)cc1/C=C(/C#N)c1cccc(F)c1	-11*	i	i	i	i
COc1ccc(NC(=O)c2ccc(-c3ccc([N+](=O)[O-])cc3)o2)cc1OC	-5.3*	i	i	i	i
Nc1nonc1-n1nnc(C(=O)N/N=C/c2ccc(O)cc2)c1CN1CCCCCC1	-8.6*	i	i	i	i
O=S(=O)(NCCc1csc(-c2cccnc2)n1)c1cccs1	i	i	i	i	i
Cc1ccc(S(=O)(=O)N(CC(=O)N2CCCCCC2)c2ccccc2)cc1	i	i	i	i	i
Cc1cc(C)c2c(c1)/C(=c1/sc3n(c1=O)CN(c1ccccc1)CN=3)C(=O)N2	i	i	i	i	i
Cc1ccccc1C(=O)NNC(=O)c1ccc(F)cc1	-7.1*	i	i	i	i
COc1ccc(CN(C)CC(=O)Nc2ccccc2-c2ccccc2)c(OC)c1	i	i	i	i	i
CCOc1ccc(S(=O)(=O)n2nc(C)c(S(=O)(=O)N3CCOCC3)c2C)cc1	i	i	i	i	i
CCc1cc2c3c(c(=O)oc2cc1O)CCCC3	-5.5*	i	i	i	i
COc1ccc(-c2oc3ncnc(NCCCN4CCOCC4)c3c2-c2ccc(OC)cc2)cc1	i	i	i	i	i
Cc1sc(NC(=O)c2ccco2)nc1-c1ccc2c(c1)CC(C)N2C(=O)C1CC1 (stereo unspecified)	i	-7.1*	i	i	i
COc1ccc(-c2noc3c2-c2nc(-c4ccc(C)cc4)sc2CC3)cc1	-4.6*	i	i	i	i
CN(CC(=O)NCCc1ccccc1)S(=O)(=O)c1ccc(Br)s1	i	i	i	i	i
CCN(Cc1ccccc1)S(=O)(=O)c1ccc(C(=O)N(CCCN(C)C)c2nc3c(C)c(C)ccc3s2)cc1	-6.7*	i	i	i	i
COc1ccc(-n2nc(C(=O)NCC(=O)NCCc3ccc(OC)c(OC)c3)c3ccccc3c2=O)cc1Cl	i	i	i	i	i
C=CCNc1nc(C(=O)OCC(=O)Nc2c(Cl)cccc2C(F)(F)F)cs1	i	i	i	i	i
CCOc1ccc(N(CC(=O)NC2CCCCC2)S(=O)(=O)c2c(C)noc2C)cc1	i	i	i	i	i
Cc1nn(-c2ccccc2)c(C)c1/C=N/NC(=O)c1cc(-c2ccc(Cl)s2)[nH]n1	i	-7.8*	i	i	i
